Experimental findings from the array DNA melting data of Ke et al. (doi:10.1101/2024.01.08.574731) are described below.

The nature of series [1]: folding enthalpy; higher = less favourable; fluorescence melt of hairpins on a sequencing array, two-state fit. The note with it: sodium 0.088 M. The essentials: (§1)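 To match UV melts, fitted temperatures were raised by 9.35 °C. These fits were bootstrapped two-state models that gave melting temperature and folding enthalpy, combined by inverse variance over four replicates. The input was normalised Cy3 fluorescence of library hairpins with annealed Cy3 and quencher oligos on a sequenced MiSeq flow cell, imaged in 50 mM Na-HEPES pH 8.0, 25 mM NaCl in 2.5 °C steps up to 60 °C.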

Series [2] in a line: melting temperature; fluorescence melt of hairpins on a sequencing array, two-state fit, raised by 9.35 °C to match UV melts. The following applies: sodium 0.088 M. The procedure, abridged: as §1

In the case of GGAATAACGAAAGTTTCC (((..(((....)))))), the folding enthalpy in series [1] is -14.8 kcal/mol. The Tm in series [2] was found to be 32.5 °C.
As to GGCCTTGGAAACAGGGCC ((((.((....)).)))), the folding enthalpy in series [1] was -46 kcal/mol. In addition, the Tm in series [2] came out at 57.1 °C.
For GTTAGCGAAAGCTCTAAC ((((((....)))..))) the same measures were -8.83 kcal/mol and 25.6 °C.
For GCTCCACGAAAGTGTAGC (((.(((....))).))) the same measures were -28.9 kcal/mol and 49.2 °C.
For GGAAGGGCGAAAGCCTCC (((..(((....)))))) the same measures were -11.2 kcal/mol and 41.1 °C.
Consider GAACGAGGAAACCCGTTC (((((.(....).))))), for which the folding enthalpy in series [1] was -33.5 kcal/mol. Also, in series [2], the Tm was determined as 45.9 °C.
For GACTCCGAAAGGACAGTC ((((((....)))..))) the same measures were -19.2 kcal/mol and 37.9 °C.
With GATCTTAGTTAAGATC ((((((....)))))), in series [1], the folding enthalpy is -34.9 kcal/mol. In series [2], the Tm amounted to 44.1 °C.
On the same counts, the results for GAGGAAACGAAAGTTCTC (((..(((....)))))) are -13.3 kcal/mol and 24.6 °C.
On the same counts, the results for GATCAAAGCTTTGATC ((((((....)))))) are -57.4 kcal/mol and 50.8 °C.
On the same counts, the results for GGCTAGGGAAACTTAGCC (((((.(....).))))) are -37.1 kcal/mol and 49.4 °C.
As to GGGCGACGAAAGTCCCCC (((.(((....))).))), in series [1], the folding enthalpy was -31.2 kcal/mol. In addition, the Tm in series [2] worked out at 55.7 °C.
Regarding GCAAGCGAAAGCTCCTGC ((((((....)))..))), in series [1], the folding enthalpy is -10.1 kcal/mol. The Tm in series [2] is 30.9 °C.
In the case of GGGGGTGGAAACGCCTCC ((.((.(....).)).)), the folding enthalpy in series [1] is -23.7 kcal/mol. Besides, the Tm in series [2] was found to be 49.7 °C.
Consider GGGGTAGGAAACTATCCC (((.(((....))).))), for which the folding enthalpy in series [1] is -38.4 kcal/mol. Further, the Tm in series [2] turned out to be 48.9 °C.
For GTTGGGAAACCAAC (((((....))))) the same measures were -27.9 kcal/mol and 51.7 °C.
On the same counts, the results for GGCCCGGGAAACCGGGTC (.(((((....))))).) are -28.9 kcal/mol and 67.3 °C.
For GTACGAGAAATCGTAC ((((((....)))))) the same measures were -38.2 kcal/mol and 54.3 °C.
For GTCCCCGAAAGGGGCGAC ((((((....)))..))), in series [1], the folding enthalpy is -14 kcal/mol. Besides, the Tm in series [2] was found to be 65.8 °C.
GATCTATTTCTAGATC ((((((....)))))): in series [1], the folding enthalpy was -30.2 kcal/mol. Further, the Tm in series [2] came out at 38.9 °C.
For GCGATCAGTCGC ((((....)))) the same measures were -23.2 kcal/mol and 49.3 °C.
With GATCCAGAGGTGGATC ((((((....)))))), the folding enthalpy in series [1] is -28.5 kcal/mol. The Tm in series [2] turned out to be 47.8 °C.
GATCACCCTAGTGATC ((((((....)))))): the folding enthalpy in series [1] was -38.9 kcal/mol. Further, the Tm in series [2] worked out at 58.9 °C.
For GCGAGAGCGAAAGCTCGC (((..(((....)))))) the same measures were -9.94 kcal/mol and 65.6 °C.
On the same counts, the results for GCAGAGCGAAAGCACTGC ((((.((....)).)))) are -34 kcal/mol and 67.4 °C.
For GTTTCTCGAAAGAGGAAC (((.(((....))).))) the same measures were -34.7 kcal/mol and 49.1 °C.
As to GCAAAGCGAAAGCGATGC (((..((....))..))), in series [1], the folding enthalpy is -24.4 kcal/mol. In addition, the Tm in series [2] came to 61.7 °C.
Take GGTATGCGAAAGCAACC (((.(((....)))))): the folding enthalpy in series [1] was -14.5 kcal/mol. In addition, in series [2], the Tm was found to be 47.7 °C.
On the same counts, the results for GCCATGCGAAAGCACTGC ((..(((....)))..)) are -10.4 kcal/mol and 31.8 °C.
In the case of ATCCTGAAAAGGAT (((((....))))), in series [1], the folding enthalpy is -18.9 kcal/mol. Also, in series [2], the Tm was 45.2 °C.
With GGCTGCCGAAAGGCGCC (((.(((....)))))), the folding enthalpy in series [1] is -18.9 kcal/mol. The Tm in series [2] is 68.3 °C.
For GACTGGGAAACCAGTC ((((((....)))))) the same measures were -35.1 kcal/mol and 60.1 °C.
For GCGATTGGAAACAGTCGC ((((.((....)).)))) the same measures were -42 kcal/mol and 54.2 °C.
For GCGACGCTTCGC ((((....)))) the same measures were -14.7 kcal/mol and 55.7 °C.
On to GGGGTAGGAAACTGCCTC (.((.((....)).)).), for which the folding enthalpy in series [1] was -25.1 kcal/mol. The Tm in series [2] is 38 °C.
For GATCAGACTGCTGATC ((((((....)))))) the same measures were -28.1 kcal/mol and 48.3 °C.
On the same counts, the results for GATTAAGAAATTAATC ((((((....)))))) are -14.9 kcal/mol and 30.4 °C.
For the sequence GGCCTCGGAAACGAGACC ((.((((....)))).)), the folding enthalpy in series [1] was -31.3 kcal/mol. The Tm in series [2] stood at 52.2 °C.
On the same counts, the results for GATCTACGCCTAGATC ((((((....)))))) are -33.8 kcal/mol and 42.6 °C.
For GGCATCCGAAAGGAAGCC (((.(((....))).))) the same measures were -42.9 kcal/mol and 59.2 °C.
In the case of GCGAATGATCGC ((((....)))), the folding enthalpy in series [1] was -17.7 kcal/mol. For the same sequence, the Tm in series [2] was determined as 42.3 °C.
On to GGCCCACGAAAGTGAGCC (((.(((....))).))), for which the folding enthalpy in series [1] was -40.6 kcal/mol. Also, the Tm in series [2] stood at 60.8 °C.
On the same counts, the results for GGAGATGGAAACATCTTC (.(((((....))))).) are -26.2 kcal/mol and 44.6 °C.
On the same counts, the results for GATCCGCACGCGGATC ((((((....)))))) are -39.1 kcal/mol and 67.6 °C.
For GCTAGACGAAAGTCAGC (((.(((....)))))) the same measures were -23.1 kcal/mol and 54.2 °C.
Take GATCGACATATCGATC ((((((....)))))): the folding enthalpy in series [1] was -43.4 kcal/mol. Besides, in series [2], the Tm turned out to be 51.7 °C.
Consider GTCGGGTCGAAAGACGAC (((..(((....)))))), for which the folding enthalpy in series [1] is -19.8 kcal/mol. The Tm in series [2] came to 47.4 °C.
Take GCCTTGCGAAAGCACCGC ((..(((....)))..)): the folding enthalpy in series [1] was -10.6 kcal/mol. Moreover, the Tm in series [2] was determined as 42.6 °C.
As to GCACAGCGAAAGCCGGGC ((.(.((....)).).)), the folding enthalpy in series [1] is -22.4 kcal/mol. Further, the Tm in series [2] amounted to 55.7 °C.
For GAAACCGAAAGGTATTC ((((((....))).))) the same measures were -14.1 kcal/mol and 31.6 °C.
On the same counts, the results for GCATGTGGAAACGTATGC ((((..(....)..)))) are -26.3 kcal/mol and 41 °C.
On the same counts, the results for GATCGACACGTCGATC ((((((....)))))) are -33.7 kcal/mol and 59.7 °C.
As for GGGGGTACGAAAGTACCC (((..(((....)))))), the folding enthalpy in series [1] is -8.56 kcal/mol. Besides, the Tm in series [2] was found to be 63.4 °C.
For GCGTCGCAACGC ((((....)))) the same measures were -20 kcal/mol and 56.2 °C.
On the same counts, the results for GTCCTGCCGAAAGGCGAC (((..(((....)))))) are -9.38 kcal/mol and 33.2 °C.
On the same counts, the results for GATCGTACTTACGATC ((((((....)))))) are -39.8 kcal/mol and 55.3 °C.
